The list is not random: actives were taken first. Their share in the collection is about 3%.
Kir21 inh = inhibitors of mouse Kir2.1 inward-rectifier potassium channel | Inward rectifier potassium channel 2 (Mus musculus), P35561 | HEK293-Kir2.1, FluxOR thallium flux fluorescence; hits give low values | B-score at 10 µM | 0.85% of 310,000 active;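 active = fluorescence ratio B-score at or below minus 3 SD of library scores, with starting-brightness B-score within 2 SD, cut at about -4.2 in these data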;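 also: channel flux triggered by added potassium and thallium sulfate stimulus; B-score of peak minus minimum fluorescence over baseline after thallium stimulus; more negative B-score means stronger Kir2.1 block with less thallium influx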
TRPC4 inh = inhibitors of mouse TRPC4 channel, primary screen, Fluo4 calcium, HEK293 TRPC4beta/mu-opioid cells | 0.39% of 300,000 active | AID 2247, 2010 | Short transient receptor potential channel 4 (Mus musculus), Q9QUQ5 | B-score at 10 µM | DAMGO-evoked Fluo4 calcium flux; hits give low values;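 active = B-score over 3 SD under the library average, no early fluorescence shift, positive overall ratio signal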
Target sequence (Q9QUQ5 whole entry, looked up): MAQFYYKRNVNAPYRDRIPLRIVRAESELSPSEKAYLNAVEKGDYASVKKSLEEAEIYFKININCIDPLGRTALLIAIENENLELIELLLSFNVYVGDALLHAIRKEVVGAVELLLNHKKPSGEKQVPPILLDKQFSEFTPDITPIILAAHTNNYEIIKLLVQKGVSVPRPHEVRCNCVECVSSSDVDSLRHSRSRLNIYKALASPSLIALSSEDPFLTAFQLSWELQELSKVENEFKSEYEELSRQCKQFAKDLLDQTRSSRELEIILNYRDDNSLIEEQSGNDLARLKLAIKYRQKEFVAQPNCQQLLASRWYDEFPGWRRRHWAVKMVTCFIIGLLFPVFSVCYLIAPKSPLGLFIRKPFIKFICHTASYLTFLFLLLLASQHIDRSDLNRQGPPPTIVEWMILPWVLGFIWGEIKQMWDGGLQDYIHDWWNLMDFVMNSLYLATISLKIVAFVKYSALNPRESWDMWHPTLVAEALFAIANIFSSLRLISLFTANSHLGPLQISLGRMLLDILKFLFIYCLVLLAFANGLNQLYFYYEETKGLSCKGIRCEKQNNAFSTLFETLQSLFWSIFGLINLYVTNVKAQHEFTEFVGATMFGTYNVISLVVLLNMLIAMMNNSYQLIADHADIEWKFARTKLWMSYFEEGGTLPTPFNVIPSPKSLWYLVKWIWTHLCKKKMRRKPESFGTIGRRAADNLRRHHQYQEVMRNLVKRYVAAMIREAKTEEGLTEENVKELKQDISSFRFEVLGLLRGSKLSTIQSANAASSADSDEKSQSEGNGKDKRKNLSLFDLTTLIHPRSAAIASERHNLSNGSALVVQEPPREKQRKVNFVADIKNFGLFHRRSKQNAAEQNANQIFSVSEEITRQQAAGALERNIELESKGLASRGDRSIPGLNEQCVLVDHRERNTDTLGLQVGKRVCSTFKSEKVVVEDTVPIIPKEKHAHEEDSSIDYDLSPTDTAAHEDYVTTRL
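Material: HEK293 cells with stable TRPC4beta plus mu-opioid receptor expression / Probe or stimulus: DAMGO in two steps, submaximal then maximal / Compound: single concentration per test compound / Technique: kinetic Fluo4 fluorescence imaging of calcium influx / Read-out: per-well B score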
TRPC4 act = activators of mouse TRPC4 channel, primary screen, Fluo4 calcium, HEK293 TRPC4beta/mu-opioid cells; Fluo4 calcium fluorescence; hits give high values; B-score at 10 µM; Short transient receptor potential channel 4 (Mus musculus), Q9QUQ5; AID 2237, 2010; 0.49% of 310,000 active;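 active = B-score above 5 SD of library B-scores, and initial fluorescence ratio not above library mean plus 5 SD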;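 also: positive B-score marks a calcium rise read as TRPC4 activation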
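Material: HEK293 stable line with TRPC4beta plus mu-opioid receptor; technique: Fluo4 calcium-sensitive dye fluorescence, kinetic, 1 Hz baseline; timing: Fluo4 dye loading 45 min at room temperature, 110 s recording; controls: assay buffer as low control, maximal DAMGO as high control; read-out: integrated baseline-normalised fluorescence ratio, converted to per-well B score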
TRPC6 act = mouse TRPC6 channel activators, primary screen, cell-based, HEK293, membrane potential dye | Short transient receptor potential channel 6 (Mus musculus), Q61143 | HEK293-TRPC6 membrane potential dye fluorescence; hits give high values | 0.13% of 310,000 active | B-score at 10 µM;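 active = B-score of the integrated fluorescence ratio above library mean plus 3 SD, and starting fluorescence ratio within library mean plus 5 SD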;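 also: higher score means more depolarization so channel activation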
TRPC4 potent = positive allosteric modulators of TRPC4, primary screen, cell-based, mouse TRPC4beta, HEK293 mu-opioid, Fluo-4 calcium | Short transient receptor potential channel 4 (Mus musculus), Q9QUQ5 | DAMGO EC20, Fluo-4 Ca2+ flux; hits give high values | B-score at 10 µM | 0.42% of 310,000 active | AID 2227, 2009;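 active = B-score of calcium response area above 5 SD of library B-scores, with initial fluorescence ratio within 5 SD of library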
TRPC6 inhibitor = mouse TRPC6 channel inhibitors, primary screen, cell-based, HEK293, membrane potential dye. Short transient receptor potential channel 6 (Mus musculus), Q61143. B-score at 10 µM. AID 2553, 2010. 1.1% of 310,000 active. ACh-evoked depolarization; hits give low values;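 active = B-score under library mean minus 3 SD, initial fluorescence not abnormally high, positive integrated signal ratio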;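 also: B-score derived from integrated fluorescence ratio over the kinetic read; more negative B-score means stronger inhibition of depolarization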
TRPC4 sel inh 2 = mouse TRPC4 off-target activity of TRPC6 inhibitors, second screen | shares compounds with TRPC6 inhibitor | HEK293 TRPC4/MOR, membrane potential dye fluorescence; channel activated by saturating DAMGO dose | inhibition, % at 10 µM | 42% of 920 active | AID 2776;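 active = compounds whose fluorescence signal differed from control wells by over 3 SD, either direction, in both duplicate plates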
TRPC4 spec = mouse TRPC4 modulation by TRPC6 hits, confirmation, selectivity assay for TRPC6 inhibitor project, cell-based, HEK293 TRPC4/mu-opioid, membrane potential dye | shares compounds with TRPC6 inhibitor | membrane potential fluorescence | activity change, negative = inhibition, % at 10 µM | 61% of 920 active;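 active = rise or fall in signal beyond 3 SD of buffer-only wells in both replicate plates, either sign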;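 also: integrated kinetic ratio of fluorescence range over baseline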
HEK293 MPD ctr 2-1 = nonspecific membrane potential effects, parental HEK293, confirmation, counter-screen for TRPC6 inhibitor project, cell-based, second counter screen | shares compounds with TRPC6 inhibitor | parental HEK293 membrane potential dye fluorescence; maximal acetylcholine challenge after compound addition | signal change vs control, % at 10 µM | 31% of 920 active | AID 2779, 2010;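 active = membrane potential signal moving either way by over 3 SD of the maximum-effect control, in both duplicate plates, meaning non-specific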
HEK293 MPD ctr-1 = membrane potential modulation in parental HEK293, confirmation, counter-screen for TRPC6 inhibitor project, cell-based | 60% of 920 active | shares compounds with TRPC6 inhibitor | parental HEK293 membrane potential dye fluorescence | membrane potential signal change, % at 10 µM;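 active = membrane potential signal shifting up or down by more than 3 SD of buffer-only wells, on both duplicate plates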
HEK293 MPD ctr-2 = parental HEK293 membrane potential modulation, confirmation, counter-screen for TRPC6 modulator project, cell-based; membrane potential signal change, % at 10 µM; membrane potential dye fluorescence; shares compounds with TRPC6 inhibitor; 51% of 2,400 active; AID 488924, 2010;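 active = membrane potential signal moves up or down beyond 5 SD from buffer-only wells, on both duplicate plates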
HEK293 MPD ctr 2-2 = parental HEK293 nonspecific activity of TRPC6 modulators, second screen; shares compounds with TRPC6 inhibitor; membrane potential dye fluorescence; after compound, maximal acetylcholine stimulation; inhibition, % at 10 µM; 14% of 2,400 active;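 active = membrane potential signal drops by more than 5 SD from the mean control signal, in both duplicate plates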
TRPC4/MOR mod = TRPC4 modulation by TRPC6 hit compounds, confirmation, selectivity assay for TRPC6 modulator project, cell-based, HEK293 TRPC4/mu-opioid, membrane potential dye, mouse. membrane potential fluorescence. AID 488927, 2010. shares compounds with TRPC6 inhibitor. percent change from control (negative = decrease, positive = increase), % at 10 µM. 69% of 2,400 active;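 active = membrane potential signal moved up or down beyond 5 SD of buffer control wells, in both duplicate plates, actives on both sides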
TRPC4 ctr inh 2 = second check of whether TRPC6 modulators also affect mouse TRPC4. shares compounds with TRPC6 inhibitor. HEK293 TRPC4/mu-opioid, membrane potential dye fluorescence; stimulated with maximal-effect DAMGO. inhibition, % at 10 µM. 55% of 2,400 active. AID 488928;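 active = drop in membrane potential signal beyond 5 SD of the control wells in both duplicate plates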;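 also: TRPC4 counter screen for TRPC6 hits run under conditions tuned for TRPC6 not TRPC4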
TRPC6 inh conf = mouse TRPC6 channel inhibitors, confirmation, HEK293 cells, membrane potential dye, duplicate | 43% of 3,300 active | inhibition, % at 10 µM | shares compounds with TRPC6 inhibitor | ACh-evoked depolarization;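 active = fluorescence ratio falls more than 5 SD below the full-stimulation control mean, in both duplicate runs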;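 also: integrated fluorescence ratio of peak minus minimum over baseline after agonist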
TRPC6 act confirm = mouse TRPC6 channel activators, confirmation, HEK293 cells, membrane potential dye, duplicate; shares compounds with TRPC6 inhibitor; HEK293-TRPC6 membrane potential dye fluorescence, FDSS; activation, % at 10 µM; 11% of 2,800 active;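 active = ratio signal rise beyond 5 SD above unstimulated control wells' mean, seen in both duplicate runs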
Each line names hits and unclear results; the compound was inactive in the other large screens (follow-up assays come after a bar, where shown).

CCN1CCN(Cc2cc(=O)oc3cc4c(cc23)CCC4)CC1	TRPC6 inhibitor -5.1 | HEK293 MPD ctr-2 -70% | HEK293 MPD ctr 2-2 inactive | TRPC4/MOR mod -8.0% | TRPC4 ctr inh 2 40% | TRPC6 inh conf inactive | TRPC6 act confirm inactive
Cc1ccccc1C(=O)Nc1ccc2c(C#N)c3nc4ccccc4nc3n2c1	TRPC6 inhibitor -5.85 | HEK293 MPD ctr-2 inactive | HEK293 MPD ctr 2-2 inactive | TRPC4/MOR mod -10.5% | TRPC4 ctr inh 2 inactive | TRPC6 inh conf inactive | TRPC6 act confirm inactive
OC(COc1ccccc1F)CN1CCC(Cc2ccccc2)CC1 (stereo not drawn)	TRPC6 inhibitor -5.1 | HEK293 MPD ctr-2 155% | HEK293 MPD ctr 2-2 inactive | TRPC4/MOR mod 25% | TRPC4 ctr inh 2 44% | TRPC6 inh conf inactive
N#Cc1c2ccc(O)cc2n2ccccc12	TRPC6 act 16, TRPC6 inhibitor -6.8 | HEK293 MPD ctr-2 436% | HEK293 MPD ctr 2-2 86% | TRPC4/MOR mod 55% | TRPC4 ctr inh 2 inactive | TRPC6 inh conf 64% | TRPC6 act confirm 126%
CCCn1c(N2CCN(C(=O)N3CCCCC3)CC2)nc2ccccc21	none
O=C(/C=C/c1ccccc1)C1=C(O)C(=O)N(CCO)C1c1cccc([N+](=O)[O-])c1 (stereo not drawn)	none
CN1CCC(=C2c3ccccc3C=Cc3ccccc32)CC1	TRPC6 inhibitor -5.55 | HEK293 MPD ctr-2 150.5% | HEK293 MPD ctr 2-2 76.5% | TRPC4/MOR mod 23.0% | TRPC4 ctr inh 2 54.5% | TRPC6 inh conf 75.0%
COc1ccc(CCN(C)C(=S)Nc2cccc(C)c2)cc1OC	none
COCCCNC(=O)CCn1nc(-c2ccc(Cl)cc2)ccc1=O	TRPC6 inhibitor -5.24 | HEK293 MPD ctr-2 inactive | HEK293 MPD ctr 2-2 inactive | TRPC4/MOR mod inactive | TRPC4 ctr inh 2 inactive | TRPC6 inh conf inactive | TRPC6 act confirm inactive
COc1ccc2c(c1)Sc1ccccc1N2CCN(C)C	TRPC4 act 50, TRPC6 inhibitor -5.08 | HEK293 MPD ctr-2 inactive | HEK293 MPD ctr 2-2 inactive | TRPC4/MOR mod 39.0% | TRPC4 ctr inh 2 82.5% | TRPC6 inh conf 51.5% | TRPC6 act confirm inactive
COc1ccc(CNc2nc3ccccc3n2CCN2CCCCC2)c(OC)c1	TRPC6 inhibitor -10 | TRPC4 sel inh 2 42% | TRPC4 spec 9.3% | HEK293 MPD ctr 2-1 252% | HEK293 MPD ctr-1 7.9% | TRPC6 inh conf inactive | TRPC6 act confirm inactive
CCN(CC(=O)Nc1c(F)cccc1F)C(=O)CNC(=O)c1ccc(Br)o1	none
COc1ccc(-c2[nH]c3ccccc3c2SCCN)cc1	TRPC6 inhibitor -8.68 | TRPC4 sel inh 2 45.0% | TRPC4 spec -16.4% | HEK293 MPD ctr 2-1 inactive | HEK293 MPD ctr-1 -262.5% | TRPC6 inh conf 74.3% | TRPC6 act confirm inactive
CN(CCc1ccccn1)C(=O)Nc1ccc(C(C)(C)C)cc1	none
CCOc1ccc(S(=O)(=O)Nc2cc(Cl)ccc2O)cc1	TRPC6 inhibitor -5.31 | HEK293 MPD ctr-2 inactive | HEK293 MPD ctr 2-2 inactive | TRPC4/MOR mod -15.5% | TRPC4 ctr inh 2 inactive | TRPC6 inh conf inactive | TRPC6 act confirm inactive
CN1Cc2sc(NC(=S)NC(=O)c3ccccc3)c(C#N)c2CC1(C)C	TRPC6 act 20.9, TRPC6 inhibitor -5.2 | HEK293 MPD ctr-2 168.5% | HEK293 MPD ctr 2-2 inactive | TRPC4/MOR mod 23.5% | TRPC4 ctr inh 2 inactive | TRPC6 inh conf inactive | TRPC6 act confirm 40.0%
Cc1ccc(NC(=O)CC2=NC(=O)C(CC(=O)Nc3ccccc3C)S2)cc1 (stereo not drawn)	none
Cc1ccc(CC(=O)NC2CCCc3ccccc32)cc1C (stereo not drawn)	none
Cc1cc(C)c(S(=O)(=O)N2CCN(CCO)CC2)c(C)c1	none
Clc1ccccc1N1CCN(Cc2c[nH]c3ccccc23)CC1	none
Cc1cc(OCC(=O)O/N=C(\N)Cc2cccs2)ccc1Br	TRPC6 inhibitor -9.78 | TRPC4 sel inh 2 inactive | TRPC4 spec inactive | HEK293 MPD ctr 2-1 inactive | HEK293 MPD ctr-1 inactive | TRPC6 inh conf inactive | TRPC6 act confirm inactive
CCOc1ccc(-n2ccnc2SCC(=O)Nc2cc(C)on2)cc1	none
